Compound activity deposited in PubChem by several laboratories.
In the library only some 0.99% were active in any assay of this set; here they are far more common.
STK33 kinase inh = blocks human STK33 kinase activity; purified STK33, MBP phosphorylation, ADP-Glo luminescence; inhibition, % at 10 µM; hit rate 0.073% among 320,000;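 active = inhibition at or above 25%, using the most active replicate where run in duplicate; inactive = inhibition below 25%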
Target sequence (Q9BYT3 whole entry, looked up): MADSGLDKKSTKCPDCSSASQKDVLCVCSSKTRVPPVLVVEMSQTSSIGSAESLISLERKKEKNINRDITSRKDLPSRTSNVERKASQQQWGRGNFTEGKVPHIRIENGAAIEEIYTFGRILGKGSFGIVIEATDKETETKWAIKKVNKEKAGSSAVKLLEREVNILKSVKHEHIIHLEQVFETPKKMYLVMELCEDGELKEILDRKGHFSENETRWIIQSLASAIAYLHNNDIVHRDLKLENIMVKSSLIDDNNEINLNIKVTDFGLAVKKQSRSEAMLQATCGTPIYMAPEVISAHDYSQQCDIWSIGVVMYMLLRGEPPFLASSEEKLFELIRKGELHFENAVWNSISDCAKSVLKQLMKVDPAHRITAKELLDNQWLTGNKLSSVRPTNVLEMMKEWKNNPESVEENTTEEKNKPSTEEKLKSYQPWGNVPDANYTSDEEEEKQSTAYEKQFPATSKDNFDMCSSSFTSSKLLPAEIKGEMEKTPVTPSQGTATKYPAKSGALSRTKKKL
Arr AP2 block = inhibitors of human beta-arrestin and AP2 interaction; FITC-arrestin peptide / GST-AP2 beads, flow cytometry; AP2 beta2 appendage carries R879A mutation; inhibition, % at 10 µM; hit rate 0.31% among 340,000;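 active = inhibition above a set limit, near 3 SD of compounds lacking own fluorescence, cut at about 54% in these data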
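Material – GST-tagged AP2 beta2-adaptin appendage (R879A) on 4 µm glutathione beads · Probe or stimulus – fluorescein-tagged arrestin peptide at 50 nM final · Timing – 12 min plus 1 h, RT · Detection – bead flow cytometry, FITC channel · Read-out basis – inhibition as reduced fluorescein signal on beads, percent · Medium – PBS plus Tween 20 (0.05%) and BSA (0.1%)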
Rin1 Abl inh = human Rin1-Abl interaction inhibition | TR-FRET Rin1/Abl binding, biochemical | inhibition, % at 7.35 µM | hit rate 0.4% among 360,000; in the data active = inhibition above about 5%, passing the limit was not always enough
GSK3A inh = inhibitors of human GSK-3 alpha kinase; ADP-Glo luminescence, 60 min; inhibition, % at 10 µM; hit rate 0.1% among 320,000;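 active = more than half of replicates show inhibition above 20%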;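 also: GST-tagged GSK-3 alpha with peptide substrate and 25 µM ATP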
GSK3beta inhib = blocks human GSK3beta kinase activity; P49841; AID 2097; hit rate 0.038% among 300,000; GST-GSK3beta kinase, ADP-Glo luminescence, 60 min; stronger effect = lower value; activity score (negative = inhibition), % at 10 µM;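 active = more than half of replicate wells score below -50%, meaning over 50% inhibition versus plate controls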
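Test system – GST-tagged human GSK3beta kinase, cell-free · Incubation – 60 min enzyme reaction, room temperature · Signal – ADP-Glo luminescence · Also added – peptide substrate and ATP at 25 µM · Controls – DMSO neutral wells and GW8510 at 20 µM as positive · Buffer or medium – Tris/MgCl2 kinase buffer · Measure – Luminescence-derived activity versus plate DMSO and GW8510 wells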
Dyrk1A ADPGlo = blocks rat Dyrk1A kinase activity; Q63470; inhibition, % at 12.5 µM; hit rate 0.43% among 310,000; ADP-Glo luminescence, NFATc1 peptide; AID 504441; in the data active = inhibition above about 50%
Rin1-Abl confirm = confirmation of inhibitors of human Rin1-Abl interaction | shares compounds with Rin1 Abl inh | inhibition, % at 7.35 µM | hit rate 49% among 1,300 | TR-FRET Rin1-Abl binding, purified proteins
GFP quench-1 = GFP fluorescence interference artifact. shares compounds with Rin1 Abl inh. inhibitors/quenchers counterscreen. inhibition, % at 6.75 µM. hit rate 8.5% among 1,300. AID 602125;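 also: ABL1-eGFP fusion protein alone without its partner RIN1-SBP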
GFP quench dose = counter-screen for Rin1-Abl inhibitors: GFP quenchers, dose response. shares compounds with Rin1 Abl inh. GFP fluorescence interference/quenching counterscreen. IC50, µM. 230 tested, under 10 active. AID 602182; call rule not given here;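 also: ABL1-eGFP fusion protein alone without its RIN1 binding partner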
GFP quench-2 = quenches GFP fluorescence in Rin1-Abl counterscreen | shares compounds with Rin1 Abl inh | 25 tested, under 10 active | IC50, µM | AID 602397 | GFP fluorescence quenching counterscreen, biochemical; call rule not given here
Large screens that a line does not name were inactive (follow-up assays come after a bar, where shown); ! = repeats disagree. Rule as the data show it, unless noted: active = inhibition above about 6.5%; inactive = the rest.

Cc1nnc(SCc2nc3ccccc3[nH]2)s1	Rin1 Abl inh 18 | Rin1-Abl confirm 29 | GFP quench-1 inactive | GFP quench dose inactive
COc1cc2c(C(=O)N3CCN(c4ccccc4F)CC3)cn(C)c(=O)c2cc1OC	Rin1 Abl inh 8.9 | Rin1-Abl confirm 12 | GFP quench-1 inactive
CC(Sc1nc2ccccc2c(=O)n1C)C(=O)N(C)C1CCCCC1 (configuration not stated)	none
CC1CC(C)CN(C(=O)CSc2ncnc3sccc23)C1 (configuration not stated)	none (no result: GSK3beta inhib)
CC1(c2nnc(-c3ccc(Cl)cc3)o2)CC(c2ccncc2)=NO1 (configuration not stated)	none
C[C@@H]1CCCCO[C@@H](CN(C)S(=O)(=O)c2ccccc2)[C@@H](C)CN([C@H](C)CO)C(=O)c2cc(NS(=O)(=O)c3ccc(F)cc3)ccc2O1	Rin1 Abl inh 51 (no result: STK33 kinase inh, Arr AP2 block, GSK3A inh, GSK3beta inhib, Dyrk1A ADPGlo) | Rin1-Abl confirm 60 | GFP quench-1 inactive | GFP quench dose inactive
COCCCNc1nc2ccccc2nc1NS(=O)(=O)c1cccs1	Rin1 Abl inh 14 | Rin1-Abl confirm inactive | GFP quench-1 inactive
O=C(Nc1ccccc1N1CCCC1)c1cc(S(=O)(=O)N2CCOCC2)ccc1Cl	none
C=CC[C@@H](CC(=O)N[C@H](CO)Cc1ccccc1)C(=O)N[C@H](COC(=O)[C@@H](CC=C)Cc1ccc(F)cc1)Cc1ccccc1	none (no result: GSK3beta inhib)
COc1ccc(N2CCN(C(c3cccs3)C(C)NC(=O)C(=O)N3CCCC3)CC2)cc1 (configuration not stated)	none
CN(C(=O)c1cccc(NC(=O)Cc2ccc(NC(=O)C3CCN(C(=O)C4CCCCC4)CC3)cc2)c1)C1CC1	none (no result: STK33 kinase inh, GSK3A inh, GSK3beta inhib, Dyrk1A ADPGlo)
COc1ccc(CCNc2cc(=O)[nH]c(N)n2)cc1	Rin1 Abl inh 24 | Rin1-Abl confirm 52 | GFP quench-1 inactive | GFP quench dose inactive | GFP quench-2 inactive
CC(=O)Nc1ccc(SCC(=O)c2cc(C)n(-c3ccccc3)c2C)cc1	none
CCOC(=O)C1=C(C)N(C)C(=O)NC1c1cc2c(cc1[N+](=O)[O-])OCO2 (configuration not stated)	Rin1 Abl inh 8.7 | Rin1-Abl confirm 7.4 | GFP quench-1 inactive
Fc1cccc(Cl)c1CNCCCSc1ncccn1	Rin1 Abl inh 6.9 | Rin1-Abl confirm inactive | GFP quench-1 inactive
Cc1cc(-c2ccccc2)nc(N/N=C/c2ccc(O)cc2O)n1	Rin1 Abl inh 11.1 | Rin1-Abl confirm 11.3 | GFP quench-1 inactive
N#C/C(=C\c1ccc(O)c(O)c1)C(=O)Nc1cccc2ncccc12	Rin1 Abl inh 8.7 | Rin1-Abl confirm 12.5 | GFP quench-1 14.4
CCOC(=O)C1CCCN(Cc2ccccc2OCC)C1 (configuration not stated)	Rin1 Abl inh 9.4 | Rin1-Abl confirm inactive | GFP quench-1 inactive
O=C(OCc1cn([C@H]2C[C@H](c3ccc(Cl)cc3)N(C(=O)C3CCCCC3)C[C@@H]2O)nn1)c1ccccc1	none (no result: STK33 kinase inh, Arr AP2 block, GSK3A inh, GSK3beta inhib, Dyrk1A ADPGlo)
Cc1ccc(NC(=O)CCc2c(C)nn(-c3ccc(N4CCCCC4)nn3)c2C)cc1F	none
COc1ccc(CNC(=O)CCSCc2ccccc2Cl)c(OC)c1	none
Cc1c(C(=O)NCC(c2ccco2)N(C)C)oc2c(Cl)cccc12 (configuration not stated)	Rin1 Abl inh 39 | Rin1-Abl confirm 47 | GFP quench-1 inactive | GFP quench dose inactive | GFP quench-2 inactive
COc1ccc(C2=NOC(C)(c3nnc(-c4ccncc4)o3)C2)cc1 (configuration not stated)	Rin1 Abl inh 12 | Rin1-Abl confirm inactive | GFP quench-1 inactive
Cn1nc(C(=O)NC2CCC(O)CC2)c2ccccc2c1=O (configuration not stated)	none (no result: GSK3beta inhib)
O=C(COC(=O)c1cccnc1)Nc1ccc(F)cc1	Rin1 Abl inh 5.7 | Rin1-Abl confirm inactive | GFP quench-1 inactive
CCOC(=O)CCCCCC(=O)Nc1ccc2c(c1)C(=O)N([C@@H](C)CO)C[C@@H](C)[C@H](CN(C)S(=O)(=O)c1cccs1)OCCCC[C@H](C)O2	Rin1 Abl inh 8.2 (no result: STK33 kinase inh, Arr AP2 block, GSK3A inh, GSK3beta inhib, Dyrk1A ADPGlo) | Rin1-Abl confirm inactive | GFP quench-1 inactive
CCOc1ccccc1OCCn1ncc2ccc(OC)c(OC)c2c1=O	none
CC1Cc2ccccc2N1S(=O)(=O)c1cccc(C(=O)Nc2cccnc2)c1 (configuration not stated)	none
COc1ccc(C(=O)C2CCCN(C(=O)/C=C/c3cnc[nH]3)C2)c(C)c1 (configuration not stated)	none
Cc1occc1C(=O)N1CCCC(N2CCN(c3ccccc3F)CC2)C1 (configuration not stated)	Rin1 Abl inh 11.0 | Rin1-Abl confirm inactive | GFP quench-1 inactive
Cc1ccsc1C(=O)NNC(=O)c1ccc(NS(=O)(=O)c2cccs2)cc1	Rin1 Abl inh 10 | Rin1-Abl confirm inactive | GFP quench-1 inactive
Oc1ccc(/C=N/Nc2ccc(Cl)nn2)c(O)c1O	Rin1 Abl inh 29 | Rin1-Abl confirm 27 | GFP quench-1 17
COC(=O)c1ccc(Cn2cnc3c(sc4nc(N5CCOCC5)c5c(c43)CCCC5)c2=O)o1	Rin1 Abl inh 8.7 | Rin1-Abl confirm 7.1 | GFP quench-1 inactive
Cc1ccc(C(C)C)cc1OCC(=O)Nc1ccc(N2CCCCC2)cc1	none
COc1ccc(C2C(C(=O)N3CCN(c4ccccn4)CC3)CCC(=O)N2c2ccc(OC)cc2)cc1 (configuration not stated)	Rin1 Abl inh 7.5 | Rin1-Abl confirm inactive | GFP quench-1 inactive
Cc1cc(C)nc(/N=C2\NC(=O)CC3C(=O)NCCN23)n1 (configuration not stated)	none
CCN=c1scc(C)n1/N=C/c1ccc(O)c(O)c1O	Rin1 Abl inh 20 (no result: GSK3A inh) | Rin1-Abl confirm 16 | GFP quench-1 12
CCN(C(=O)c1cc2c(=O)[nH]c3ccc(C)cc3c2s1)c1ccc(F)cc1	none
